Experimental data: ChEMBL document CHEMBL3085708, “Identification and profiling of 3,5-dimethyl-isoxazole-4-carboxylic acid [2-methyl-4-((2S,3'S)-2-methyl-[1,3']bipyrrolidinyl-1'-yl)phenyl] amide as histamine H(3) receptor antagonist for the treatment of depression” (Bioorg Med Chem Lett, 2013)

Assays:
[1] = Drug metabolism in rat liver microsomes; type: ADME; conditions: read-out: Drug metabolism
[2] = Elimination half life in OF1 mouse plasma at 10 mg/kg, po; type: ADME, organism-based; set-up: dose 10 mg/kg, route oral; conditions: read-out: beta t1/2 (converted)
In short: (§1)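 Single-dose PK; male OF1 mice and male Sprague-Dawley rats, 2 mg/kg iv and 10 mg/kg po. Mouse vehicles: iv 50% 1-methyl-2-pyrrolidinone in saline (1.0 mg/mL); po 5% DMSO/0.5% MC/0.2% Tween80 (1.0 mg/mL). Rat vehicles: iv saline (0.5 mg/mL); po 0.5% MC/0.2% Tween80 (1.0 mg/mL). Plasma and brain exposure read as AUC0-∞ and t1/2.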

[3] = Toxicity in guinea pig heart assessed as decrease in ventricular contraction at 30 uM relative to control; type: tissue-based, Cavia porcellus, Cardiac ventricle
Mus musculus [4] = test: Toxicity in mouse assessed as effect on behavioral activity at 10 to 30 mg/kg, po by Irwin test; type: organism-based; set-up: dose 10-30 mg/kg, route oral; conditions: in vivo
In short: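 Irwin exploratory general behaviour study in male mice; single oral doses of 0, 10 and 30 mg/kg; behavioural, neurologic and autonomic effects observed.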

[5] = Ratio of AUC (0 to infinity) in brain to plasma in OF1 mouse at 2 mg/kg, iv; type: ADME, organism-based; set-up: dose 2 mg/kg, route intravenous; conditions: brain and plasma, read-out: Ratio AUC
[6] = Drug metabolism in mouse liver microsomes; type: ADME, Microsome; conditions: read-out: Drug metabolism
Histamine H3 receptor [7] = biological target: Histamine H3 receptor (Homo sapiens, UniProt Q9Y5N1); test: Inverse agonist activity at human histamine H3 receptor (445 amino acid residues) expressed in CHO cells by CRE-luciferase reporter gene assay; type: functional, cell-based
[8] = Elimination half life in OF1 mouse plasma at 2 mg/kg, iv; type: ADME, organism-based; set-up: dose 2 mg/kg, route intravenous; conditions: read-out: beta t1/2 (converted); in short: as §1
[9] = Drug metabolism in rabbit plasma at 100 ng/ml after 4 hrs; type: ADME, cell-free, Oryctolagus cuniculus; conditions: read-out: Drug metabolism
In short: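 Compound spiked into blank plasma of human, mouse, rat, rabbit, macaque and dog at 100 ng/ml, then incubated in a 37 °C water bath for up to 4 h; percent metabolized reported.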

Mus musculus [10] = test: Toxicity in mouse assessed as effect on social interaction at 30 mg/kg, po; type: organism-based; set-up: dose 30 mg/kg, route oral; conditions: in vivo
In short: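 Acute oral group toxicity in mice: behavioural side effects scored (social interaction, motility, preconvulsant signs, convulsions, tremor) after single po doses of 30 and 100 mg/kg.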

[11] = Tmax in Sprague-Dawley rat plasma at 10 mg/kg, po; type: ADME, organism-based; set-up: dose 10 mg/kg, route oral
In short: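 Male Sprague-Dawley rats dosed 2 mg/kg iv in saline (0.5 mg/mL) and 10 mg/kg po in 0.5% MC/0.2% Tween80 (1.0 mg/mL); plasma and brain concentrations followed.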

Histamine H3 receptor [12] = biological target: Histamine H3 receptor (Rattus norvegicus, UniProt Q9QYN8); test: Displacement of [3H]-methylhistamine from rat histamine H3 receptor (445 amino acid residues) transfected in human 293 cells after 1 hr by scintillation counting analysis; type: cell-based
[13] = Drug metabolism in macaque liver microsomes; type: ADME, Microsome; conditions: macaca, read-out: Drug metabolism
[14] = Volume of distribution in OF1 mouse at 2 mg/kg, iv; type: ADME, organism-based; set-up: dose 2 mg/kg, route intravenous; conditions: in vivo
In short: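 Male OF1 mice given 2 mg/kg iv (50% 1-methyl-2-pyrrolidinone in saline, 1.0 mg/mL) and 10 mg/kg po (5% DMSO/0.5% MC/0.2% Tween80, 1.0 mg/mL); plasma and brain exposure measured; B/P ratio from iv AUC.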

[15] = Drug metabolism in human liver microsomes; type: ADME; conditions: read-out: Drug metabolism
[16] = Elimination half life in OF1 mouse brain at 2 mg/kg, iv; type: ADME, organism-based; set-up: dose 2 mg/kg, route intravenous; conditions: read-out: beta t1/2 (converted); in short: as §1

Chain of Histamine H3 receptor (Rattus norvegicus, UniProt Q9QYN8) (Q9QYN8 whole entry): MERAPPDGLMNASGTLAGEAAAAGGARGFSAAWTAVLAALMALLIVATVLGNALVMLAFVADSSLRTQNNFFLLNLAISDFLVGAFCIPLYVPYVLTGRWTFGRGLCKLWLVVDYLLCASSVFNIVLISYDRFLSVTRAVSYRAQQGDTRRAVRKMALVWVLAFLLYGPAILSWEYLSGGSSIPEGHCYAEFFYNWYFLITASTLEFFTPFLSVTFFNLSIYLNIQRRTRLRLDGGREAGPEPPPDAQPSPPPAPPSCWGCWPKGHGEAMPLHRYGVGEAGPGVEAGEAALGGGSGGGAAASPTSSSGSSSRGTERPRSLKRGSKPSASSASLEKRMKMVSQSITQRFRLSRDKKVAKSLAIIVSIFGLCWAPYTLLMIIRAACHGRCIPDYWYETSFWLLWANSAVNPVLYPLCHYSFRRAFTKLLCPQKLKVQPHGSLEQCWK
Chain of Histamine H3 receptor (Homo sapiens, UniProt Q9Y5N1) (Q9Y5N1 whole entry): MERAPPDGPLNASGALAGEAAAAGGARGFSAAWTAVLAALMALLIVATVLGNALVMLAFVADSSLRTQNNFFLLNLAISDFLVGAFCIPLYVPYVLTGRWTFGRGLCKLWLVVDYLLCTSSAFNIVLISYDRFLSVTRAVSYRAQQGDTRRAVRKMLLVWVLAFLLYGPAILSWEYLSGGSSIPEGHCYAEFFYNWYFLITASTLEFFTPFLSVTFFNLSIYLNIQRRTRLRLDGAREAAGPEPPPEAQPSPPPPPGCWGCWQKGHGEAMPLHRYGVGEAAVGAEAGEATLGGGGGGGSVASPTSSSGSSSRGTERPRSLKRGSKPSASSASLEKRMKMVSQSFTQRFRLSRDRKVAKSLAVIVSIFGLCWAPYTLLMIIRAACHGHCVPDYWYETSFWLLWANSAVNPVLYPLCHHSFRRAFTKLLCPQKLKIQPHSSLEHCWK

**Q.** For `Cc1cc(N2CC[C@H](N3CCC[C@@H]3C)C2)ccc1NC(=O)c1c(C)noc1C`, which metabolised [1] is on record?
**A.** The metabolised was under 5%.

**Q.** And the half-life [2]?
**A.** The half-life was 108 min.

**Q.** And the inhibition at 30 µM [3]?
**A.** The inhibition at 30 µM was 33%.

**Q.** And the Activity (Mus musculus [4])?
**A.** Its Activity is “Non-toxic”.

**Q.** What about the Kp [5] of the same compound?
**A.** Its Kp is 1.6.

**Q.** And the metabolised [6]?
**A.** Its metabolised is under 5%.

**Q.** What about the EC50 (Histamine H3 receptor [7]) of the same compound?
**A.** The EC50 was 0.7 nM.

**Q.** And the half-life [8]?
**A.** The half-life was 39 min.

**Q.** What about the metabolised at 4 h, 100 ng/ml [9] of the same compound?
**A.** Its metabolised at 4 h, 100 ng/ml is under 5%.

**Q.** What about the Activity (Mus musculus [10]) of the same compound?
**A.** Its Activity is “Non-toxic”.

**Q.** What about the Tmax [11] of the same compound?
**A.** Its Tmax is 30 min.

**Q.** And the Ki (Histamine H3 receptor [12])?
**A.** Its Ki is 0.9 nM.

**Q.** What about the metabolised [13] of the same compound?
**A.** Its metabolised is under 5%.

**Q.** And the Vd [14]?
**A.** The Vd was 1.7 L/kg.

**Q.** And the metabolised [15]?
**A.** Its metabolised is under 5%.

**Q.** What about the half-life [16] of the same compound?
**A.** Its half-life is 55.8 min.
